Measurements from different studies.
Target: Tyrosine-protein kinase Lck (LCK, Homo sapiens, UniProt P06239)

Structure (SMILES)	assay	setting	remaining binding [%]
O=C(Nc1c[nH]nc1C(=O)NC1CCNCC1)c1cc(F)cc(F)c1	binding, competition with immobilised ligand	1 µM	100
C[C@@H](c1ccc(-n2cnc3c(N)ncnc32)cc1)N1CCc2nn(C)c(Cc3ccccc3)c2C1=O	binding, competition with immobilised ligand	0.1 µM	94
COc1ccnn2ncc(-c3ccnc(N(C)C)n3)c12	binding	1 µM	94
CCCOc1ccc([C@@H]2[C@@H](C(=O)O)[C@H](c3ccc4c(c3)OCO4)CN2CC(=O)Nc2c(CC)cccc2CC)cc1	cell-free assay, competition with immobilised ligand	1 µM	100
FC(F)(F)Oc1cccc(-c2cnc3ccc(-c4ccncc4)nn23)c1	cell-free assay, competition with immobilised ligand	5 µM	35
CNC(=O)c1ccc(Nc2ncc(C(F)(F)F)c(NCc3nccnc3N(C)S(C)(=O)=O)n2)cc1	cell-free assay, competition with immobilised ligand	0.1 µM	87
CN(CCCC(F)(F)F)c1nccc(-c2cnn3ncccc23)n1	binding	1 µM	89
COc1ccc2cc(OCC3(C(=O)O)CN(C(=O)c4ccc(F)cc4)C3)ccc2c1	cell-free assay, competition with immobilised ligand	1 µM	80
O=C(NCCCN1CCOCC1)c1ccc(Nc2nccc(-c3cc4ccccc4s3)n2)cc1	binding, competition with immobilised ligand	1 µM	76
CN([C@@H]1CCc2c(CC(=O)O)c3cc(S(C)(=O)=O)ccc3n2C1)S(=O)(=O)c1ccc(F)cc1	cell-free assay, competition with immobilised ligand	1 µM	100
O=C(NCCCN1CCOCC1)c1ccc(Nc2ncc(Cl)c(-c3ccc(Cl)s3)n2)cc1	binding, competition with immobilised ligand	1 µM	100
c1cncc(-c2cccc(Nc3nccc(NC4CCCCC4)n3)c2)c1	binding, competition with immobilised ligand	10 µM	6.6
O=C(c1ccc(Nc2nccc(-c3cc4ccccc4s3)n2)cc1)N1CCC(N2CCCC2)CC1	binding, competition with immobilised ligand	1 µM	34
CNC(=O)[C@@H]1CC[C@@H](n2c(-c3ccc4cnccc4c3)nc3ccc(C(=O)NCc4cccc(C(N)=O)c4)cc32)C1	binding, competition with immobilised ligand	1 µM	94
C[C@@H]1CCN(c2nccc(-c3cnn4ncccc34)n2)C1	binding	1 µM	93
CNCc1ccccc1-c1csc([C@H](C)Nc2nc(C)nc3cc(OC)c(OC)cc23)c1	cell-free assay, competition with immobilised ligand	1 µM	100
